Hits are enriched below; roughly 7.1% of the tested compounds scored in any of these assays.
PTEN del growth = suppresses growth of cells with PTEN deletion. HCT116 PTEN-null viability, CellTiter-Glo, 60 h; active compounds read low. viability, % at 10 µM. hit rate 1.2% among 140,000;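 active = viability at or below a set limit, 4 SD under the median of all tested compounds, cut at about 3.7% in these data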;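 note: PTEN knockout HCT116 line with beta catenin targeted HCT116 as companion control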
Fibroblast inh = blocks proliferation of human lung fibroblasts | LL 47 human lung fibroblast viability, ATP luminescence; active compounds read low | viability, % at 10 µM | hit rate 1.1% among 85,000;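 active = viability at or below 50% in the single dose screen; inactive = viability above 50%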;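 note: compound exposure lasted 72 h before the ATP readout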
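Assay system: human lung fibroblast line LL 47, low passage. Input: 1,150 fibroblasts seeded per well. Times: overnight cell rest, 72 h compound treatment at 37 °C. Evaluation: % viability of median cell-only signal. Technique: luminescent ATP detection, CellTiter-Glo. Control set: cell-only wells, no compound.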
bCat KO growth = beta-catenin-lacking colon tumor cell growth suppression | viability, % at 10 µM | hit rate 1.5% among 140,000 | HCT116 beta-catenin knockout viability, CellTiter-Glo, 60 h; active compounds read low;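 active = viability at or under a set limit, the compound median less 4 SD, cut at about 6% in these data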
Cav3 T inh = inhibitors of human Cav3.2 T-type calcium channel; hit rate 4% among 100,000; O95180; Cav3.2-expressing cells, Fluo-4 calcium fluorescence FDSS; active compounds read low; B-score at 10 µM;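 active = single-dose well whose peak fluorescence ratio is a statistical outlier from its plate by either plate-standardised score or position-corrected B-score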
Target sequence (O95180 whole entry, looked up): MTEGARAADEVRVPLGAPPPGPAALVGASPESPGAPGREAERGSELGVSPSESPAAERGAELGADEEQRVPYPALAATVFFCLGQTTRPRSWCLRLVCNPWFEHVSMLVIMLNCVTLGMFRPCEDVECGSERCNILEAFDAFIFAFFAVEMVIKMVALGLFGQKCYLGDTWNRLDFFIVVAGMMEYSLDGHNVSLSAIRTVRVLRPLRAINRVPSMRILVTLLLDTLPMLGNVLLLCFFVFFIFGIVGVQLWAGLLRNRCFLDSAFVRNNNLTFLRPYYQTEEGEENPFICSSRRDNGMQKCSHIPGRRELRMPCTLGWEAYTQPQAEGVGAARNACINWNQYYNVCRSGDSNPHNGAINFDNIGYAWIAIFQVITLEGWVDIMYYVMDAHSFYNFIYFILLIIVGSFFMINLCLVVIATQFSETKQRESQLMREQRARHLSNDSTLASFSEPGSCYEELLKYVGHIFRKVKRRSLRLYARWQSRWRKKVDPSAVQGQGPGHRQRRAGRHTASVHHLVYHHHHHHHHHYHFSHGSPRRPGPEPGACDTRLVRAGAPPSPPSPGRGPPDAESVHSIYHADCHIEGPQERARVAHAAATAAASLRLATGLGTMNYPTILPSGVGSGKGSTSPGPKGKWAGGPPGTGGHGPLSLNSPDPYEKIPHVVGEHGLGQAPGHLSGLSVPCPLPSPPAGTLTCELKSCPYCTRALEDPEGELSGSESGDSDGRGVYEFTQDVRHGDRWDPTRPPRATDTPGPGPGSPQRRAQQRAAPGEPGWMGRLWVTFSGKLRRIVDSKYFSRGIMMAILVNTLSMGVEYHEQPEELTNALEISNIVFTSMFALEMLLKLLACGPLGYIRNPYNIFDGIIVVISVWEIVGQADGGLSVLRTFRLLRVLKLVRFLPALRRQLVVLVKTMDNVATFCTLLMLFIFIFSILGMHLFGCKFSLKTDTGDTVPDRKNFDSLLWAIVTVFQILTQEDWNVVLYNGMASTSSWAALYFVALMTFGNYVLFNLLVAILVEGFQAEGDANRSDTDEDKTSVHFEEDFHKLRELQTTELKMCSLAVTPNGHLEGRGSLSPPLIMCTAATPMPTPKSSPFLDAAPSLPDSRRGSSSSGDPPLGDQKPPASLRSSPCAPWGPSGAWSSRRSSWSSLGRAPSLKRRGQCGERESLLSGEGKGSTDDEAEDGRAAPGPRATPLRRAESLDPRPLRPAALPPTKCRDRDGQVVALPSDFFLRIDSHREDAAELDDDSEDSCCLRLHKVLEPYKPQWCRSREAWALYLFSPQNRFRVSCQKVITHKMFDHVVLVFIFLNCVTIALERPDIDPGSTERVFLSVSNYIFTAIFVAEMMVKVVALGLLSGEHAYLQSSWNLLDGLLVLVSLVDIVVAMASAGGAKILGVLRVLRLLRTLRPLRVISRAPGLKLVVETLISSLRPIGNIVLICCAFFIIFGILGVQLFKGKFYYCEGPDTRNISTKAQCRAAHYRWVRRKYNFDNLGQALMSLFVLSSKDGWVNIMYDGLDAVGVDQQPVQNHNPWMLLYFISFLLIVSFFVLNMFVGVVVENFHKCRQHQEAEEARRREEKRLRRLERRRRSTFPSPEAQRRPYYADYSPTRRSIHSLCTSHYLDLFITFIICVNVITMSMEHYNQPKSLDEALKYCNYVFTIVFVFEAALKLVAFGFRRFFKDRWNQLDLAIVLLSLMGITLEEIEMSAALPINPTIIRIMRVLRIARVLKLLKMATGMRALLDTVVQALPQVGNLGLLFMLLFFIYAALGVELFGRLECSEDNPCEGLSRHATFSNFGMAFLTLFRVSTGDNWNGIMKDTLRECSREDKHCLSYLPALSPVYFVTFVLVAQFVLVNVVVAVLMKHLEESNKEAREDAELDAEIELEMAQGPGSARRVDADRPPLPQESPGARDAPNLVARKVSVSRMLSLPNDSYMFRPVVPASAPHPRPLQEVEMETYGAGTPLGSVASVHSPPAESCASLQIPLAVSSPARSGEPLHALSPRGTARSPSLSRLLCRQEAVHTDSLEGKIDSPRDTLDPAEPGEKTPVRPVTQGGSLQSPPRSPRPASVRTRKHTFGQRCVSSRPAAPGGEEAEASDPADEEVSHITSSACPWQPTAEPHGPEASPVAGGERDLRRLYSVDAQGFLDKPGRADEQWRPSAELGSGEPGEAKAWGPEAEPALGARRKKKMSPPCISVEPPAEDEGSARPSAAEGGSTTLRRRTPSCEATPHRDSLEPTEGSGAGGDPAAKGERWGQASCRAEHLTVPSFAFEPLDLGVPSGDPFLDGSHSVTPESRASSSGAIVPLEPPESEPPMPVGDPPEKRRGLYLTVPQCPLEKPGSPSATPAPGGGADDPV
H69AR inhibit = growth inhibitors of human H69AR lung tumor cells. H69AR lung tumor viability, ATP luminescence, 72 h; active compounds read low. viability, % at 10 µM. hit rate 6% among 85,000;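 active = viability at or below 40%; inactive = viability above 40%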;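 note: multidrug resistant small cell line overexpressing MRP-1 efflux transporter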
HUVEC prolif 384 = human endothelial cell proliferation inhibition | HUVEC proliferation, CellTiter-Glo luminescence, 72 h; active compounds read low | viability, % at 10 µM (by protocol) | hit rate 1.1% among 86,000 | AID 648;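 active = viability at or below 30%; inactive = viability above 30%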
A number is an active result; n = inactive; x = no result given.

SMILES | PTEN del growth | Fibroblast inh | bCat KO growth | Cav3 T inh | H69AR inhibit | HUVEC prolif 384
CCN(CC)S(=O)(=O)c1ccc(C(=O)NCc2n[nH]c(=S)n2Cc2ccccc2)cc1 | n | x | n | -4.1 | x | x
COc1ccc(-c2nnc(SCC(=O)c3cccs3)o2)cc1 | n | n | n | -5.2 | n | n
CN1CCN(S(=O)(=O)c2ccc(NC(=O)C(C)(C)C)cc2)CC1 | n | x | n | -5.69 | x | x
CCC(C)NC(=S)NNC(=O)c1ccc(C(C)(C)C)cc1 (stereo not drawn) | n | x | n | n | x | x
CC(C)C1C(C#N)=C(N)Oc2n[nH]c(-c3cccs3)c21 (stereo not drawn) | n | n | n | n | n | n
CC(C)N1CCc2c(sc(NC(=O)c3ccc(S(=O)(=O)N4CCOCC4)cc3)c2C#N)C1 | n | n | n | n | n | n
CCOC(=O)N1CCC(n2c(SCC(=O)OCc3ccccc3)nc3ccsc3c2=O)CC1 | n | n | n | -3.96 | n | n
COc1ccc2nc(NC(=O)c3ccoc3C)sc2c1 | n | n | n | n | 22.8 | n
COc1nnnc2c1sc1nc(N3CCOCC3)c3c(c12)CC(C)(C)OC3 | x | n | x | x | n | n
COc1ccc(S(=O)(=O)Cc2ccc(C(=O)N3CCN(c4ccc(Cl)cc4)CC3)o2)cc1 | n | n | n | n | n | n
COC(=O)C1=NN(C(=O)c2ccc(Cl)cc2)C(O)(c2ccccc2)C1 (stereo not drawn) | n | x | n | n | x | x
CCNc1nc(NC(C)C)nc(N(C#N)Cc2ccccc2)n1 | n | n | n | x | n | n
Clc1ccc(CSc2nnc(Cn3cnc4ccccc43)o2)cc1 | n | n | n | -4.71 | n | n
O=C(CN1CCN(S(=O)(=O)c2ccc3ccccc3c2)CC1)Nc1ccc2c(c1)CCC2 | n | x | n | x | x | x
COc1ccc(NC(=O)COC(=O)CC2CC3CCC2C3)c([N+](=O)[O-])c1 (stereo not drawn) | n | x | n | x | x | x
CN(C)c1ccc(/C=C/C(=O)c2ccccc2)cc1[N+](=O)[O-] | 1.4 | x | 1.8 | x | x | x
COc1ccc2nc(NC(=O)c3cc(C)oc3C)sc2c1 | n | n | n | n | n | n
CCN(CC(=O)NC(C)C)C(=O)c1ccc(Cl)cc1 | n | x | n | x | x | x
C/C(=N\Nc1cccc(Cl)c1)c1ccc(-n2ccnc2)cc1 | n | x | n | x | x | x
Cn1c(=O)n(Cc2ccc(F)cc2)c(=O)c2c1nc1n2CCCN1Cc1ccccc1 | n | n | n | n | 38 | n
Cc1cc(C)cc(-n2c(SCC(=O)Nc3cccc(S(=O)(=O)NC4=NCCCCC4)c3)nc3ccccc3c2=O)c1 | n | x | n | x | x | x
COCCNC(=O)c1cccc(Nc2nc(-c3ccccc3)c3cc(Cl)ccc3n2)c1 | n | x | n | x | x | x
Cc1cc(C)c(NC(=O)CSc2nc3ccc(NC(=O)CSc4nnnn4-c4ccccc4)cc3s2)c(C)c1 | n | x | n | x | x | x
Cc1cc(SCC#N)n2nc(C)c(-c3ccccc3)c2n1 | n | n | n | n | 26 | n
CCOC(=O)CSc1nc2ccccc2c(=O)n1CC1CCCC1 | n | n | n | -3.47 | n | n
SMILES | PTEN del growth | Fibroblast inh | bCat KO growth | Cav3 T inh | H69AR inhibit | HUVEC prolif 384
Cc1cc(OCC(=O)Nc2ccc(S(=O)(=O)NC3=NCCCCC3)cc2)c(C(C)C)cc1Cl | n | x | n | x | x | x
O=C(c1ccccc1)C(CCC(CN1CCOCC1)C(=O)c1ccccc1)CN1CCOCC1 (stereo not drawn) | 1.9 | 49.6 | 1.9 | n | 1.3 | n
Cc1ccc(-c2csc3ncnc(NCCN4CCOCC4)c23)cc1 | n | n | n | n | 27 | n
CC1(C)CC(=O)C2=C(C1)Nc1ccccc1N=C2 | n | n | n | n | 0.3 | n
CCC(C)[C@H](NC(=O)OC(C)(C)C)C(=O)N/N=C/C1=Cc2ccccc2OC1 (stereo partly drawn) | n | n | n | -5.35 | n | n
Cc1cccc(CSc2nnc(-c3cccs3)n2Cc2ccco2)c1 | n | n | n | -5.5 | n | n
CC1=CC(C)(C)Nc2ccc(OC(=O)CCN3C(=O)c4ccccc4C3=O)cc21 | 1.5 | x | 1.2 | x | x | x
Cc1cc(C)nc(N2CCN(c3ncnc4c3cnn4Cc3ccc(Cl)cc3Cl)CC2)n1 | x | x | x | n | 32 | n
COc1cccc(SCc2noc(C(=O)NCC3CC3)c2C(=O)NCC2CC2)c1 | x | x | x | n | x | x
COc1ccc(/C=C(/NC(=O)/C=C/c2ccccc2)C(=O)N2CCOCC2)cc1 | n | x | n | x | x | x
O=C(NCc1nc2ccccc2[nH]1)C1=C[C@H](C2CC2)C[C@H](OCc2ccc(CO)cc2)O1 | x | x | x | n | x | x
CCOC(=O)c1c(N2C(=O)Nc3cc(Cl)c(Cl)cc3N2O)sc2c1CCCCC2 | n | x | n | -3.9 | x | x
CCOC(=O)CSC1=C(C#N)C(c2ccccc2OCC)C(C(=O)OCC)C(=O)N1 (stereo not drawn) | n | n | n | n | n | n
O=C(CN1CCN(S(=O)(=O)c2ccc(Cl)cc2)CC1)Nc1ccc2c(c1)OCO2 | n | n | n | n | n | n
Cc1c(C(=O)c2no[n+]([O-])c2C(=O)c2cnn(C)c2C)cnn1C | n | n | n | n | 1.8 | n
CC1CC(C)CN(C(=O)c2ccc3c(c2)N(Cc2ccccc2)CCS3)C1 (stereo not drawn) | n | n | n | -7.7 | n | n
CC(N)(Cc1ccc(O)cc1)C(=O)O (stereo not drawn) | x | n | x | x | n | n
Cc1ccc(C2NC(=O)Cc3ccccc32)cc1 (stereo not drawn) | n | n | n | n | n | n
Cn1cc([N+](=O)[O-])c(C(=O)Nc2cc(Oc3ccccc3)cc([N+](=O)[O-])c2)n1 | 1.7 | x | 1.6 | x | x | x
Fc1ccc(N2CCN(c3ccc4c(C(F)(F)F)cc(C(F)(F)F)nc4n3)CC2)cc1 | n | x | n | -4 | x | x
Cc1cc([N+](=O)[O-])nn1Cc1ccccc1F | n | x | n | n | x | x
Cc1cc(OCCCCCNCCO)cc(C)c1Cl | 3.6 | n | n | n | 37.3 | n
CCC(C)[C@H]1CN=C(N)N1CCc1cccc(F)c1 (stereo partly drawn) | x | x | x | n | x | x
Cc1cc2cc(C#N)c(N3CCN(S(C)(=O)=O)CC3)nc2cc1C | n | x | n | x | x | x
N#Cc1cc2c(nc1SCC(=O)Nc1sc3c(c1C#N)CCC3)CCC2 | n | n | n | n | 34 | n
Cc1ccn2c(NC(=O)C(C)(C)Oc3ccc(Cl)cc3)c(-c3cccs3)nc2c1 | n | x | n | x | x | x
Cc1cc(C)c(NC(=O)CSc2nc3ccc(NC(=O)CSc4nnnn4Cc4ccccc4)cc3s2)c(C)c1 | x | n | x | n | 14 | n
Cc1cccc(N2CCN(C(=O)c3ccncc3)CC2C)c1 (stereo not drawn) | n | n | n | n | 29 | n
Cc1cc(Cl)ccc1OCC(=O)NCc1ccncc1 | n | n | n | n | n | n

Bioassay records as filed in PubChem.
